This passage reports inhibition in vivo, IC50 and CC50 results from ChEMBL document CHEMBL4359902, “Development of novel chromeno[4,3-c]pyrazol-4(2H)-one derivates bearing sulfonylpiperazine as antitumor inhibitors targeting PI3Kα” (Eur J Med Chem, 2019).

SMILES strings stand for the structures.

For series [1], the system named is HCT-116. As to the kind of experiment: Antitumour activity against human HCT116 cells xenografted in nude mouse assessed as tumour growth inhibition at 10 mg/kg, ig administered every 3 days for 3 weeks and measured after 3 weeks relative to control. In kind it is functional. As to conditions: HCT-116, po, read-out: TGI. The gist of the method: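 HCT-116 cells (5 × 10^6 per animal) injected into right flank of nude mice; at ~100 mm³ tumours, randomized into groups of 6. Dosed 10 mg/kg in 5% CMC-Na intragastrically every three days for three weeks; vehicle control 5% CMC-Na. Body weight and tumour size recorded every three days, volume = 0.5 × length × width²; tumours excised and weighed at end. Mean ± SD.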
(In general: Xenograft models place foreign cells or tissue in a host animal.)

Series [2] concerns the target Serine/threonine-protein kinase mTOR (Homo sapiens, UniProt P42345). Description: Inhibition of mTOR (unknown origin).
For another series, the system named is A549. As to the kind of experiment: Antiproliferative activity against human A549 cells assessed as reduction in cell viability after 48 hrs by MTT assay. In kind it is functional, cell-based. Conditions: A549, 48 h. A general note: Tetrazolium assays rely on reduction of a dye to a coloured formazan, in cell work by metabolically active cells.
Series [3] addresses Phosphatidylinositol 4,5-bisphosphate 3-kinase catalytic subunit gamma isoform (Homo sapiens, UniProt P48736). As to the kind of experiment: Inhibition of PI3Kgamma (unknown origin) using diC8-PI(4,5)P2 as substrate incubated for 3 hrs in presence of ATP by fluorescence polarization assay. The gist of the method: (§1)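 Fluorescence polarization competition assay, 10 μL reactions at pH 7: 2.5 mM MgCl₂, 5 mM HEPES, ATP, 10 mM DTT, 50 ng PI3K isoform, diC8-PI(4,5)P2 substrate. After 3 h at room temperature, reactions were chelator-quenched. Phosphoinositide binding protein and fluorophore-labelled tracer were added, then 1 h dark equilibration and polarization read.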

The target in series [4] is Phosphatidylinositol 4,5-bisphosphate 3-kinase catalytic subunit beta isoform (Homo sapiens, UniProt P42338). As to the kind of experiment: Inhibition of PI3Kbeta (unknown origin) using diC8-PI(4,5)P2 as substrate incubated for 3 hrs in presence of ATP by fluorescence polarization assay. The gist of the method: as §1
A general note: Fluorescence polarisation rises when a labelled molecule tumbles more slowly, as on binding a larger partner.

Series [5] has as its system HCT-116. As to the kind of experiment: Antiproliferative activity against human HCT116 cells assessed as reduction in cell viability after 48 hrs by MTT assay. Conditions: HCT-116, 48 h. The class given is functional, cell-based.
The next series deals with HL-60. As to the kind of experiment: Antiproliferative activity against human HL60 cells assessed as reduction in cell viability after 48 hrs by MTT assay. The class given is functional, cell-based. As to conditions: HL-60, 48 h.
The target in series [6] is T1, Phosphatidylinositol 4,5-bisphosphate 3-kinase catalytic subunit delta isoform (Homo sapiens, UniProt O00329).
T1 sequence (O00329 whole entry): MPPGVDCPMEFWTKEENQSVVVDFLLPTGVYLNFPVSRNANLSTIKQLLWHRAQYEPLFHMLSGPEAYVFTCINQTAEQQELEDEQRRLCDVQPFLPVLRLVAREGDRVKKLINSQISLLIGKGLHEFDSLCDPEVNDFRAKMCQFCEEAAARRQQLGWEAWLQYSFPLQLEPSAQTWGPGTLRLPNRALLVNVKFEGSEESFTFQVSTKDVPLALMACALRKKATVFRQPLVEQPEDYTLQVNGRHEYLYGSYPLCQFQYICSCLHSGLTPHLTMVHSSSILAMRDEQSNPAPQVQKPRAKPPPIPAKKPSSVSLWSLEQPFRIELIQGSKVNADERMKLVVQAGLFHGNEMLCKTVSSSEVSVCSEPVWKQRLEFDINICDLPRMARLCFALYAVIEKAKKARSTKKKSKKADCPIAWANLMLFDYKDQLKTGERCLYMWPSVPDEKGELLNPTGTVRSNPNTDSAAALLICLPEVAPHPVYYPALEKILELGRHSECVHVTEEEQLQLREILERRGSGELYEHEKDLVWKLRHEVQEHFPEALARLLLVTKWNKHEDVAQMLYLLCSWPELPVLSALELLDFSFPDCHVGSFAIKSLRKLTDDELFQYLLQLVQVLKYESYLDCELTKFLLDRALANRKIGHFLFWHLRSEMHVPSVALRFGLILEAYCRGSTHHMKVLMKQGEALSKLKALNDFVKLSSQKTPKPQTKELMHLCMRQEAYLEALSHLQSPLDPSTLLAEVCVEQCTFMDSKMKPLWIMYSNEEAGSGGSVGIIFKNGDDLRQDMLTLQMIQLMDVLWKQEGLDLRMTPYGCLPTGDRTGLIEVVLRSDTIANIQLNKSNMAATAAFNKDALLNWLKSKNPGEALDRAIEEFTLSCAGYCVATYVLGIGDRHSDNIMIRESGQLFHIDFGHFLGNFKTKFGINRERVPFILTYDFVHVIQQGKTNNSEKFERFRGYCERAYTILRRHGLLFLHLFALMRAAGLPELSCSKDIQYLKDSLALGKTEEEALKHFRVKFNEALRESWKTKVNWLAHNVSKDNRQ
As to the kind of experiment: Inhibition of PI3Kdelta (unknown origin) using diC8-PI(4,5)P2 as substrate incubated for 3 hrs in presence of ATP by fluorescence polarization assay. The gist of the method: as §1

Series [7] addresses Phosphatidylinositol 4,5-bisphosphate 3-kinase catalytic subunit alpha isoform (Homo sapiens, UniProt P42336). Description: Inhibition of PI3Kalpha (unknown origin) using diC8-PI(4,5)P2 as substrate incubated for 3 hrs in presence of ATP by fluorescence polarization assay. In short, it runs like this:
as §1

A short description of series [8]: Cytotoxicity against human 293T cells. The class given is cell-based. Conditions: HEK-293T cells.
Another series has as its system Huh-7. As to the kind of experiment: Antiproliferative activity against human HuH7 cells assessed as reduction in cell viability after 48 hrs by MTT assay. Conditions: Huh-7, 48 h. The class given is functional, cell-based.

Chain of Phosphatidylinositol 4,5-bisphosphate 3-kinase catalytic subunit beta isoform (P42338 whole entry, canonical isoform): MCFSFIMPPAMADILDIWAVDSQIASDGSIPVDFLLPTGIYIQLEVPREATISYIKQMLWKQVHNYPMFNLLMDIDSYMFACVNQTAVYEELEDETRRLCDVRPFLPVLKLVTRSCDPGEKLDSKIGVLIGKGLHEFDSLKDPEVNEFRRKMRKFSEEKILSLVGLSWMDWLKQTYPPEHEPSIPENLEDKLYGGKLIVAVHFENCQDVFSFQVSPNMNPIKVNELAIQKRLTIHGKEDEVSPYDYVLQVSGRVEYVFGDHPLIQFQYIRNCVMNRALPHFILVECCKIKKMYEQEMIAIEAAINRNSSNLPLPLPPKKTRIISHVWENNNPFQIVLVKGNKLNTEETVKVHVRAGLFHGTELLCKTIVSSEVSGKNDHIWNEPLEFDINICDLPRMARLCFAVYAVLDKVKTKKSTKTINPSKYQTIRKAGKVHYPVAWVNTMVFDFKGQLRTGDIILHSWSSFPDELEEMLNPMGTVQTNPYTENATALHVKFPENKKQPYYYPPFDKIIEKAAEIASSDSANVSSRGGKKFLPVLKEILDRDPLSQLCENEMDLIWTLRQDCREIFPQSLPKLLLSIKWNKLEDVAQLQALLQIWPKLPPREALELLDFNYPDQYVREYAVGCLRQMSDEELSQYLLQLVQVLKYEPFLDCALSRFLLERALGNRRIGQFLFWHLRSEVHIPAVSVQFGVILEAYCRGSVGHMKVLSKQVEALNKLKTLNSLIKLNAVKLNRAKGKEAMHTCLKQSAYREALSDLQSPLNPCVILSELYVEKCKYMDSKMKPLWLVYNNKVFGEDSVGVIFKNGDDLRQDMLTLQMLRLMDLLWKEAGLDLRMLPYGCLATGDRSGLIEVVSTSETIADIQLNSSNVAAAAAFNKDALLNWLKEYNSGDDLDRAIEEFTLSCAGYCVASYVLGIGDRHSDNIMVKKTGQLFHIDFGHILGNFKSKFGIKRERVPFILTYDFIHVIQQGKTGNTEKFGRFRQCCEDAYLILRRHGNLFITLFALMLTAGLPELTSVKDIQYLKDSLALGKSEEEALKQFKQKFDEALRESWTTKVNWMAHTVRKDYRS
Chain of Phosphatidylinositol 4,5-bisphosphate 3-kinase catalytic subunit gamma isoform (P48736 whole entry, canonical isoform): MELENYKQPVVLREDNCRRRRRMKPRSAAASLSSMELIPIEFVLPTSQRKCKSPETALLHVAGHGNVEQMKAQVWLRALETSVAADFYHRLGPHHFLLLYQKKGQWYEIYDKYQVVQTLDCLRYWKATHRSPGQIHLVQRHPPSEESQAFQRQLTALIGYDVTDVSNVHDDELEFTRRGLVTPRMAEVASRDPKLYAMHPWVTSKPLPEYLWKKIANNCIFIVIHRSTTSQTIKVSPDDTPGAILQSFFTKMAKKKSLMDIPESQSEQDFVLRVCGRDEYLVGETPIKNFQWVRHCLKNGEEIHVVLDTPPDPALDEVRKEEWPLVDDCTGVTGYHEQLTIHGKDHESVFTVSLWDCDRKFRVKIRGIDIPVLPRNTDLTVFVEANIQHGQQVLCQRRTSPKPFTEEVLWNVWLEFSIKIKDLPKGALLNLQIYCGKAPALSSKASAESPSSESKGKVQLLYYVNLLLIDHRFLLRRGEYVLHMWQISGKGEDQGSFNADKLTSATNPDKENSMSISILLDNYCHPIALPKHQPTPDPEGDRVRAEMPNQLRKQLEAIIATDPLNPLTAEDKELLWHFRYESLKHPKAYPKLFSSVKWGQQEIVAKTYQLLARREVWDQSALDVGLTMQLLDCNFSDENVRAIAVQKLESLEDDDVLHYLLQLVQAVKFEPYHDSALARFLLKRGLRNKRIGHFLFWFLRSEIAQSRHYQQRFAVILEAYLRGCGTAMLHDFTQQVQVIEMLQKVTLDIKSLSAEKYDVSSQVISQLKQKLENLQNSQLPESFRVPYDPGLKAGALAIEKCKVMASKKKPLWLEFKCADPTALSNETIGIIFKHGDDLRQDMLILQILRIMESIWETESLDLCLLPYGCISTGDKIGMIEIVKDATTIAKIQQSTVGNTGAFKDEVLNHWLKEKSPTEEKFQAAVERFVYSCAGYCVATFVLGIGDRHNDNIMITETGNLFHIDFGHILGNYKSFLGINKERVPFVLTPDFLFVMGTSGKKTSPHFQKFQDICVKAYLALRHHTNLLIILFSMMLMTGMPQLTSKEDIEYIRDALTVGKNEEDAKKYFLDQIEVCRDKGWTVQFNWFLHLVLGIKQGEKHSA
Chain of Phosphatidylinositol 4,5-bisphosphate 3-kinase catalytic subunit alpha isoform (P42336 whole entry, canonical isoform): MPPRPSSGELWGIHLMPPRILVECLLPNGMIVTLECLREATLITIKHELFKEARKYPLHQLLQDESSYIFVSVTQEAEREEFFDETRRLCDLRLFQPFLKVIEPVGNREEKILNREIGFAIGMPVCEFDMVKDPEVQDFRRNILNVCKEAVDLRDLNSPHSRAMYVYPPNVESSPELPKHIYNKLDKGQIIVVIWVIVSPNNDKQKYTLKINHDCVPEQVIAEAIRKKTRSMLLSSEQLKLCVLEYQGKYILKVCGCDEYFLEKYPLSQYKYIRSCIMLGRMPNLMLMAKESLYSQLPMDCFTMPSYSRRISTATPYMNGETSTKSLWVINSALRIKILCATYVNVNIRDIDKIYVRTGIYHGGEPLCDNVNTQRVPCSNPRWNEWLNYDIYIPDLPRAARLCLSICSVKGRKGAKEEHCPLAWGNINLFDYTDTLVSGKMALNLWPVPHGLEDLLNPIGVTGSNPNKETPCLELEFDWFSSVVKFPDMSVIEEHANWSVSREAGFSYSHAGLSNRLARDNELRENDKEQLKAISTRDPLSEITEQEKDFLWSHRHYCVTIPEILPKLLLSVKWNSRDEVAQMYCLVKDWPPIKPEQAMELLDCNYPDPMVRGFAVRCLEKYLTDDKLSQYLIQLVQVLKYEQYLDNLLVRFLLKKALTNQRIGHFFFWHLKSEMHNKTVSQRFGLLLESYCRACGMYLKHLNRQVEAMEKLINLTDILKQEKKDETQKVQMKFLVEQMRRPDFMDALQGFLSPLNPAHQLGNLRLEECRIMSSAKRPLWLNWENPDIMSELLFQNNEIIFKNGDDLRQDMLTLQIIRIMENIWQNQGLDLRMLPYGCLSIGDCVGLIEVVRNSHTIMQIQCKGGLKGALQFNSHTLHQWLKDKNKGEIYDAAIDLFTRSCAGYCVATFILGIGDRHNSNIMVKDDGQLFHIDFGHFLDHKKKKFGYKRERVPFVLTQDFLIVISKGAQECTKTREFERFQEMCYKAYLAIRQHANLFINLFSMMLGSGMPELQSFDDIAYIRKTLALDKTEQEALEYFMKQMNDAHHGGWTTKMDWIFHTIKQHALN

By IC50 is commonly meant the midpoint of a concentration-inhibition curve. For `O=c1cc(N2CCOCC2)oc2c(-c3ccccc3)cccc12` [LY-294002], the inhibition in vivo at 10 mg/kg in the series with HCT-116 [1] was 35.2%. In addition, the IC50 in series [2] is more than 10 µM.

What is called CC50 is the concentration at which the toxic effect on the cells reaches its halfway point. A lower CC50 goes with harm at low concentration. `O=c1oc2ccccc2c2nn(CN3CCN(S(=O)(=O)c4ccc(C(F)(F)F)cc4)CC3)cc12`: the half-inhibitory concentration (IC50) with A549 came out at 1.15 µM; in series [3], 2.3 µM; in [4] it was 5.75 µM; in the series on HCT-116 [5], 0.84 µM; in the series on HL-60, 1.1 µM; in [6] it was 7.51 µM. The IC50 in [7] stood at 3.84 µM; in series [2], 8.12 µM; with Huh-7, 2.34 µM. For the same compound, the CC50 in series [8] amounted to 335 µM.

On to `Cc1cc(C)c(S(=O)(=O)N2CCN(Cn3cc4c(=O)oc5ccccc5c4n3)CC2)c(C)c1`, for which the IC50 was 0.11 µM in the series on A549; 0.14 µM in series [3]; 0.41 µM in [4]; 0.09 µM in the series with HCT-116 [5]; 0.11 µM in the series on HL-60; 0.23 µM in series [6]. Also, the IC50 stood at 0.12 µM in series [7], 7.44 µM in [2] and 0.3 µM in the series with Huh-7. The same compound registered a CC50 in series [8] of 354 µM.
